Experimental data gathered from unrelated publications.
Lines come from different studies, so protocols differ.
Target: Tyrosine-protein kinase Blk (BLK, Homo sapiens, UniProt P51451)

C[C@H]1CC[C@H](n2c3cnccc3c3cnc(Nc4ccc5c(n4)CCN(C(=O)CO)C5)nc32)CC1  remaining binding (cell-free assay; competition with immobilised ligand; 1 µM): 53%
CCCCC(=O)Nc1ccc(-c2ccc3ncn(CCC)c(=O)c3c2)cn1  remaining binding (binding; competition with immobilised ligand; 0.5 µM): 83%
C1=C/COCc2cc(ccc2OCCN2CCCC2)Nc2nccc(n2)-c2cccc(c2)COC/1  remaining binding (binding; 0.1 µM): 97%
CO[C@@H]1[C@H](N(C)C(=O)c2ccccc2)C[C@H]2O[C@]1(C)n1c3ccccc3c3c4c(c5c6ccccc6n2c5c31)C(=O)NC4  inhibition (enzyme activity; inhibitor; 1 µM): 79%
COc1ccc2oc(-c3ccc4nc(N)oc4c3)c/c(=N\c3ccccc3NC(=O)CCN)c2c1  remaining binding (binding; 1 µM): 92%
Cc1ccc(NC(=O)c2ccnc(C(F)(F)F)c2)cc1-c1cc(OCCO)nc(N2CCOCC2)c1  remaining binding (binding; competition with immobilised ligand; 1 µM): 100%
CC#CC(=O)N1CCC[C@H]1c1nc(-c2ccc(C(=O)Nc3ccccn3)cc2)c2c(N)nccn12  inhibition (enzyme activity; inhibitor; 1 µM): 47%
CC(C)S(=O)(=O)c1ccc2nccc(Nc3ccc4sc(C5CCCC5)nc4c3)c2c1  activity vs control (enzyme activity; inhibitor; 1 µM): 80%
